Values belong to the compound of their own block, whether it stands above or below them. Calls of active or inactive are those of the source. No cut-off for these calls is given here.
Tests used:
Gamma-secretase = test: Inhibition of gamma secretase assessed as reduction of amyloid beta level in H4 cells; format: cell-based, Homo sapiens
Outline: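 H4 cells; Aβ40 lowering measured in a cell-based assay; IC50 values are means of two experiments, 16 data points each, intra-assay variance <10%.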

Mus musculus [1] = test: Inhibition of beta amyloid peptide in Tg2576 mouse plasma at 30 umol/kg, po after 3 hrs; format: functional
Outline: (§1)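 Tg2576 mice, single oral dose of 30 µmol/kg; brain and plasma sampled 3 h after dosing for Aβ (% inhibition) and compound levels; n = 7-10; means ± SEM.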

[2] = Drug level in Tg2576 mouse brain at 30 umol/kg, po after 3 hrs; format: ADME, organism-based; details: read-out: Drug uptake; outline: as §1
[3] = Drug level in Tg2576 mouse plasma at 30 umol/kg, po after 3 hrs; format: ADME, organism-based; details: read-out: Drug uptake; outline: as §1
Mus musculus [4] = test: Inhibition of beta amyloid peptide in Tg2576 mouse brain at 30 umol/kg, po after 3 hrs; format: functional; outline: as §1
Mus musculus [5] = test: Inhibition of beta amyloid peptide in po dosed Tg2576 mouse plasma after 3 hrs; format: functional
Outline: (§2)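 Tg2576 mice dosed orally; brain and plasma Aβ measured 3 h after dosing; ED50 derived from dose-dependent Aβ reduction.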

Mus musculus [6] = test: Inhibition of beta amyloid peptide in po dosed Tg2576 mouse brain after 3 hrs; format: functional, organism-based; outline: as §2
Mus musculus [7] = test: Inhibition of beta amyloid peptide in Tg2576 mouse brain at 30 umol/kg, po bid after 14 days; format: functional; set-up: scale not given: the % may be the effect or the level left
Outline: (§3)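 Tg2576 mice dosed orally at 4 or 30 µmol/kg, once daily for 1 or 14 days or twice daily (30 µmol/kg); brain Aβ inhibition measured.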

Mus musculus [8] = test: Inhibition of beta amyloid peptide in Tg2576 mouse brain at 4 umol/kg, po qd after 14 days; format: functional; set-up: scale not given: the % may be the effect or the level left; outline: as §3
[9] = Terminal half life in Sprague-Dawley rat at 2.3 umol/kg, iv; format: ADME, organism-based; details: in vivo
Mus musculus [10] = test: Inhibition of beta amyloid peptide in Tg2576 mouse brain at 4 umol/kg, po qd after 1 day; format: functional; set-up: scale not given: the % may be the effect or the level left; outline: as §3
Mus musculus [11] = species: Mus musculus; test: Increase in beta amyloid peptide in Tg2576 mouse plasma after 24 hrs; format: functional
Mus musculus [12] = test: Toxicity in Tg2576 mouse at 30 umol/kg, po bid after 10 days; format: organism-based; details: in vivo, 240 h
Outline: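 Tg2576 mice dosed orally at 30 µmol/kg twice daily; clinical signs, body weight and mortality monitored; intestinal histopathology assessed.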

[13] = Oral bioavailability in Sprague-Dawley rat at 35 umol/kg; format: ADME, organism-based; details: in vivo
Outline: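 Rats dosed orally with a PEG-400 suspension at 35 µmol/kg; bioavailability from plasma exposure.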

Mus musculus [14] = test: Inhibition of beta amyloid peptide in Tg2576 mouse brain at 30 umol/kg, po qd after 1 day; format: functional; set-up: scale not given: the % may be the effect or the level left; outline: as §3
Mus musculus [15] = species: Mus musculus; test: Reduction of beta amyloid peptide in Tg2576 mouse brain after 12 hrs; format: functional, organism-based
[16] = Inhibition of human Cytochrome P450; format: ADME
Outline: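 Inhibition of human CYPs measured in vitro as IC50.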

Mus musculus [17] = test: Inhibition of beta amyloid peptide in Tg2576 mouse brain at 30 umol/kg, po, qd after 14 days; format: functional; set-up: scale not given: the % may be the effect or the level left; outline: as §3
Homo sapiens = species: Homo sapiens; test: Ratio of IC50 for Notch processing to IC50 for amyloid beta processing
Mus musculus [18] = species: Mus musculus; test: Reduction of beta amyloid peptide in Tg2576 mouse plasma after 12 hrs; format: functional, organism-based
[19] = Clearance in Sprague-Dawley rat at 2.3 umol/kg, iv; format: ADME, organism-based; details: in vivo

SMILES: C[C@H](NC(=O)Cc1cc(F)cc(F)c1)C(=O)NC1C(=O)N(C)NCc2ccccc21 (some centres undefined)
inhibition in vivo at 30 µmol/kg (Mus musculus [1]): 80%
concentration at 3 h [2]: 6 nM
concentration at 3 h [3]: 205 nM
ED50 (Mus musculus [5]): 5 µmol/kg
IC50 (Gamma-secretase): 9 nM
inhibition in vivo at 30 µmol/kg (Mus musculus [4]): 51%

SMILES: CC1=NN(C)C(=O)C(NC(=O)[C@H](C)NC(=O)Cc2ccoc2)c2ccccc21 (some centres undefined)
IC50 (Gamma-secretase): 2 nM

SMILES: CC(C)C[C@H](NC(=O)Cc1cccs1)C(=O)NC1C(=O)N(C)N=Cc2ccccc21 (some centres undefined)
IC50 (Gamma-secretase): 1.9 nM

SMILES: CC(C)C[C@H](NC(=O)Cc1ccccc1F)C(=O)NC1C(=O)N(C)N=Cc2ccccc21 (some centres undefined)
IC50 (Gamma-secretase): 22 nM

SMILES: C[C@H](NC(=O)Cc1ccc2ccccc2c1)C(=O)NC1C(=O)N(C)N=Cc2ccccc21 (some centres undefined)
IC50 (Gamma-secretase): 269 nM

SMILES: CC(C)C[C@H](NC(=O)Cc1cccc(F)c1)C(=O)NC1C(=O)N(C)N=Cc2ccccc21 (some centres undefined)
IC50 (Gamma-secretase): 2 nM

SMILES: CC(C)C[C@H](NC(=O)Cc1ccsc1)C(=O)NC1C(=O)N(C)N=Cc2ccccc21 (some centres undefined)
IC50 (Gamma-secretase): 0.7 nM

SMILES: C[C@H](NC(=O)Cc1cccs1)C(=O)NC1C(=O)N(C)N=Cc2ccccc21 (some centres undefined)
IC50 (Gamma-secretase): 3 nM

SMILES: CC1=NN(C)C(=O)C(NC(=O)[C@H](C)NC(=O)Cc2cc(F)cc(F)c2)c2ccccc21 (some centres undefined)
IC50 (Gamma-secretase): 1.3 nM

SMILES: C[C@H](NC(=O)Cc1cccc(Cl)c1)C(=O)NC1C(=O)N(C)N=Cc2ccccc21 (some centres undefined)
IC50 (Gamma-secretase): 10 nM

SMILES: C[C@H](NC(=O)Cc1ccco1)C(=O)NC1C(=O)N(C)N=Cc2ccccc21 (some centres undefined)
IC50 (Gamma-secretase): 24 nM

SMILES: CC(C)C[C@H](NC(=O)[C@H](O)c1ccccc1)C(=O)NC1C(=O)N(C)N=Cc2ccccc21 (some centres undefined)
IC50 (Gamma-secretase): 56 nM

SMILES: C[C@H](NC(=O)Cc1ccsc1)C(=O)NC1C(=O)N(C)N=Cc2ccccc21 (some centres undefined)
IC50 (Gamma-secretase): 1 nM

SMILES: CC(C)C[C@H](NC(=O)[C@@H](O)c1ccccc1)C(=O)NC1C(=O)N(C)N=Cc2ccccc21 (some centres undefined)
IC50 (Gamma-secretase): 0.4 nM

SMILES: C[C@H](NC(=O)CC1CCCCC1)C(=O)NC1C(=O)N(C)N=Cc2ccccc21 (some centres undefined)
IC50 (Gamma-secretase): 43 nM

SMILES: CC(C)C[C@H](NC(=O)Cc1ccc(F)cc1)C(=O)NC1C(=O)N(C)N=Cc2ccccc21 (some centres undefined)
IC50 (Gamma-secretase): 14 nM

SMILES: CC(C)C[C@H](NC(=O)CC1CCCCC1)C(=O)NC1C(=O)N(C)N=Cc2ccccc21 (some centres undefined)
IC50 (Gamma-secretase): 14 nM

SMILES: C[C@H](NC(=O)Cc1cccnc1)C(=O)NC1C(=O)N(C)N=Cc2ccccc21 (some centres undefined)
IC50 (Gamma-secretase): 162 nM

Now from value to compound, other results behind:

IC50 (Gamma-secretase): 8 nM
SMILES: C[C@H](NC(=O)Cc1cccc(F)c1)C(=O)NC1C(=O)N(C)N=Cc2ccccc21 (some centres undefined)

concentration at 3 h [2]: 12 nM
concentration at 3 h [3]: 199 nM
IC50 (Gamma-secretase): 6 nM
SMILES: C[C@H](NC(=O)Cc1cc(F)cc(F)c1)C(=O)NC1C(=O)N(C)N=Cc2ccccc21 (some centres undefined)
inhibition in vivo at 30 µmol/kg (Mus musculus [1]): 75%
inhibition in vivo at 30 µmol/kg (Mus musculus [4]): 54%

IC50 (Gamma-secretase): 750 nM
SMILES: C[C@H](NC(=O)[C@H](O)c1cc(F)cc(F)c1)C(=O)N[C@H]1C(=O)N(C)N=Cc2ccccc21

concentration at 3 h [2]: 72 nM
concentration at 3 h [3]: 546 nM
IC50 (Gamma-secretase): 30 nM
SMILES: C[C@H](NC(=O)[C@@H](O)c1cc(F)cc(F)c1)C(=O)N[C@H]1C(=O)N(C)N=Cc2ccccc21
inhibition in vivo at 30 µmol/kg (Mus musculus [4]): 29%

concentration at 3 h [2]: 202 nM
concentration at 3 h [3]: 2750 nM
IC50 (Gamma-secretase): 10 nM
SMILES: C[C@H](NC(=O)[C@H](O)c1cc(F)cc(F)c1)C(=O)N[C@@H]1C(=O)N(C)N=Cc2ccccc21
inhibition in vivo at 30 µmol/kg (Mus musculus [1]): 86%
inhibition in vivo at 30 µmol/kg (Mus musculus [4]): 91%
Activity (Mus musculus [6]): Active

IC50 (Gamma-secretase): 0.5 nM
SMILES: CC(C)C[C@H](NC(=O)Cc1cc(F)cc(F)c1)C(=O)NC1C(=O)N(C)N=Cc2ccccc21 (some centres undefined)

concentration at 3 h [2]: 280 nM
concentration at 3 h [3]: 2090 nM
IC50 (Gamma-secretase): 1 nM
SMILES: C[C@H](NC(=O)C(=O)c1cc(F)cc(F)c1)C(=O)NC1C(=O)N(C)N=Cc2ccccc21 (some centres undefined)
inhibition in vivo at 30 µmol/kg (Mus musculus [1]): 98%
inhibition in vivo at 30 µmol/kg (Mus musculus [4]): 92%

IC50 (Gamma-secretase): 4 nM
SMILES: CC(C)N1N=Cc2ccccc2C(NC(=O)[C@H](C)NC(=O)Cc2cc(F)cc(F)c2)C1=O (some centres undefined)

IC50 (Gamma-secretase): 0.2 nM
SMILES: C[C@H](NC(=O)[C@@H](O)c1cc(F)cc(F)c1)C(=O)NC1C(=O)N(C)N=Cc2ccccc21 (some centres undefined)

IC50 (Gamma-secretase): 59 nM
SMILES: C[C@H](NC(=O)Cc1ccc(F)cc1)C(=O)NC1C(=O)N(C)N=Cc2ccccc21 (some centres undefined)

half-life [9]: 4.6 h
concentration at 3 h [2]: 133 nM
concentration at 3 h [3]: 1960 nM
bioavailability [13]: 31%
IC50 [16]: > 100000 nM
IC50 (Gamma-secretase): 0.3 nM
Ratio IC50 (Homo sapiens): 0.5
clearance [19]: 5.2 mL/min/kg
SMILES: C[C@H](NC(=O)[C@@H](O)c1cc(F)cc(F)c1)C(=O)N[C@@H]1C(=O)N(C)N=Cc2ccccc21
Activity (Mus musculus [7]): 98%
Activity (Mus musculus [8]): 38%
inhibition in vivo at 30 µmol/kg (Mus musculus [1]): 88%
Activity (Mus musculus [10]): 25%
Activity (Mus musculus [11]): 60%
Activity (Mus musculus [12]): Toxic
Activity (Mus musculus [14]): 83%
Activity (Mus musculus [15]): Active
Activity (Mus musculus [17]): 89%
inhibition in vivo at 30 µmol/kg (Mus musculus [4]): 90%
Activity (Mus musculus [18]): Active
Activity (Mus musculus [6]): Active

Reference: ChEMBL document CHEMBL1139985, “Discovery of (S)-2-((S)-2-(3,5-difluorophenyl)-2-hydroxyacetamido)-N-((S,Z)-3-methyl-4-oxo-4,5-dihydro-3H-benzo[d][1,2]diazepin-5-yl)propanamide (BMS-433796): a gamma-secretase inhibitor with Abeta lowering activity in a transgenic mouse model of Alzheimer's disease” (Bioorg Med Chem Lett, 2007)
